Reference: ChEMBL document CHEMBL1155046, “Chemical constituents of Aristolochia constricta: antispasmodic effects of its constituents in guinea-pig ileum and isolation of a diterpeno-lignan hybrid” (2008)

What was measured:
[1] = system: Ileum; test: Antispasmodic activity in guinea pig ileum assessed as inhibition of electrically-induced smooth muscle contraction; type: functional, Cavia porcellus
Outline: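 Male albino guinea-pig ileum (300-450 g) held under 1 g tension in Krebs-Henseleit at 38.5 °C, gassed 95% O2/5% CO2. Transmural stimulation through platinum ring electrodes: supramaximal 38.6 V, 0.2 Hz, 0.3 ms square pulses. Once twitch was stable, compounds added cumulatively at 10, 30, 100 µM. Isotonic recording, contraction as % of control. IC50 calculated. Mean ± SEM from 4-5 animals. DMSO vehicle <1% final.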

[2] = system: Ileum; test: Antispasmodic activity in guinea pig ileum assessed as inhibition of acetylcholine-induced smooth muscle contraction; type: functional, Cavia porcellus
Outline: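 Ileum from male albino guinea pigs (300-450 g) in Krebs-Henseleit solution, 1 g tension, 10 mL bath, 38.5 °C, 95% O2/5% CO2. After 0.5 h equilibration, checked with 3 µM ACh three times. Samples (10, 30, 100 µM) added noncumulatively 20 min before 3 µM ACh. Contraction recorded isotonically, expressed as % of untreated ACh height. IC50 calculated. Mean ± SEM, 4-5 animals. DMSO <1% final.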

IC50 [1] [µM]	IC50 [2] [µM]	SMILES
51.6	23.6	O[C@H]1OC[C@H](Cc2ccc3c(c2)OCO3)[C@H]1Cc1ccc2c(c1)OCO2
> 100	> 100	CC1(C)CCC[C@]2(C)[C@@H]1CC[C@]13C=C(COC4OC[C@H](Cc5ccc6c(c5)OCO6)[C@H]4Cc4ccc5c(c4)OCO5)[C@@H](CC[C@H]12)C3 (some centres undefined)
52.8	39.5	COc1cc(C[C@H]2CO[C@@H](O)[C@@H]2Cc2ccc3c(c2)OCO3)ccc1O
69.8	27.3	O=C1OC[C@H](Cc2ccc3c(c2)OCO3)[C@H]1Cc1ccc2c(c1)OCO2 [HINOKININ]

The remaining lines, values behind:

SMILES	IC50 [1] [µM]	IC50 [2] [µM]
C=C1C[C@@]23CC[C@H]4[C@@](C)(CCC[C@]4(C)C(=O)O)[C@@H]2CCC1C3	28.2	25.4
CC1(C)CCC[C@]2(C)[C@@H]1CC[C@]13C=C(CO)[C@@H](CC[C@H]12)C3	34.1	> 100
CC1(C)CCC[C@]2(C)[C@@H]1CC[C@@]13C[C@H](CC[C@H]12)[C@@](O)(CO)C3	> 100	> 100
COc1cc(C[C@H]2C(=O)OC[C@@H]2Cc2ccc3c(c2)OCO3)ccc1O	58.3	26.8
COc1cc2c(cc1C)C(=O)CCC2C (single isomer, unassigned; (+))	> 100	89.8
COc1cccc2c1cc([N+](=O)[O-])c1c(C(=O)O)cc3c(c12)OCO3 [ARISTOLOCHIC ACID]	64	> 100
OC[C@H](Cc1ccc2c(c1)OCO2)[C@H](CO)Cc1ccc2c(c1)OCO2 [DIHYDROCUBEBIN]	> 100	40.4
COc1ccc(CCN(C)CCCC(C#N)(c2ccc(OC)c(OC)c2)C(C)C)cc1OC (centres undefined) [VERAPAMIL]	0.25	0.28
